Bioassay records deposited in PubChem BioAssay by Broad Institute.
miR-122 sensor = miR-122 Renilla sensor signal increase in Huh7, primary screen, miR-122 inhibitor project, cell-based, single point, plate reader; Huh7 miR-122 Renilla luciferase sensor, 48 h; neutral wells = 0, positive control = 100; 340,000 tested, 0.3% active; AID 602342, 2012; activation (reporter increase), % at 12.5 µM;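 active means mean replicate activation score at least 90 and every replicate individually at or above 90; inconclusive means only one of the two criteria met; inactive means neither criterion met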;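 further: higher luciferase means less miR-122 activity so hits act as miR-122 inhibitors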
DENV2 CPE = inhibitors of DENV2 cytopathic effect, primary screen, cell-based, plate reader, single concentration | 350,000 tested, 1.7% active | CPE inhibition, % at 9.99 µM | DENV2-infected cells, cytopathic effect rescue; in the data active means CPE inhibition above about 20%, passing the limit was not always enough; inconclusive means no clear call, values can overlap the other calls; tested in BHK-21 cells
INS-1E GSIS act = GLuc luminescence reporter in INS-1E cells, primary screen for activators of glucose-dependent secretion of insulin; INS-1E GLuc reporter insulin secretion, 2-3 h; activation, % at 16.6 µM; 370,000 tested, 0.61% active;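 active means lowest replicate activation of at least 40%, so every replicate reaches that level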
E-sel inducer = E-selectin induction in HUVECs, primary screen, imaging, HUVEC, immunofluorescence imaging, single point. activation, % at 7.58 µM. normalized: neutral wells 0, TNF-alpha wells 100. P16581. AID 686992, 2013. 260,000 tested, 0.37% active;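 active means mean E-selectin-positive cell signal at least 10% of the positive control, reached in at least 60% of replicates, without over 20% cell loss; inconclusive means no rule given, readout overlaps actives, possibly toxicity-flagged; inactive means the rest, including those meeting only one limit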
Target sequence (P16581 whole entry, looked up): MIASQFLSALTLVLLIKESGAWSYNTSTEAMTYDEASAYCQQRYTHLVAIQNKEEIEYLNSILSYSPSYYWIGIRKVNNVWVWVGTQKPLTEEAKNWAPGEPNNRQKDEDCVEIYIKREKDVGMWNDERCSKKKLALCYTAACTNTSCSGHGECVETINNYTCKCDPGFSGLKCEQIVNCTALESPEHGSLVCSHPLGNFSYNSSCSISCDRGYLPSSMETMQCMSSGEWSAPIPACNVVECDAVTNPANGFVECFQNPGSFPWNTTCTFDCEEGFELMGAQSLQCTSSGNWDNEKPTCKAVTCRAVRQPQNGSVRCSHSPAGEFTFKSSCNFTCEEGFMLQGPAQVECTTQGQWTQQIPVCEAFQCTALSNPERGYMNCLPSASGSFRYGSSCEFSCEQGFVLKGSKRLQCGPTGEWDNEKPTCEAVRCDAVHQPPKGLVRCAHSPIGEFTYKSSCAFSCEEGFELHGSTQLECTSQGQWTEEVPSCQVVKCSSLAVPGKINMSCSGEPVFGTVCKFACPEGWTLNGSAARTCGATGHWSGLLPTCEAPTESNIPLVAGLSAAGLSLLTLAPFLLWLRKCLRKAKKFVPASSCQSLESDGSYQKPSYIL
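Read-out: % PE-positive cells | Test system: HUVEC | Doses: One compound dose added by pin transfer | Buffer or medium: EGM-2 over gelatin coat | Signal: Immunofluorescence imaging | Benchmarks: TNF-alpha, DMSO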
CFTR F508del cor = F508del CFTR correction, initial screen, CFBE line, single point | activity (quench increase), % at 7.58 µM | 350,000 tested, 0.36% active | AID 720511, 2013 | CFBE cells, YFP halide quenching; stimulated with forskolin plus potentiator P3; % fluorescence drop versus neutral controls;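 active means mean added fluorescence quench of at least 8% versus neutral control, with both replicates also reaching 8%; inconclusive means only one of the mean or replicate conditions met; inactive means mean below 8% and not both replicates reaching 8%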;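 further: cells transiently co-express mutant CFTR-F508del with the halide-sensitive YFP; corrector assay measuring rescue of mutant channel to the surface after 24 h compound exposure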
ERAP1 inh = human ERAP1 aminopeptidase inhibitors, primary screen, biochemical, single point, plate reader; Endoplasmic reticulum aminopeptidase 1 (Homo sapiens), Q9NZ08; recombinant ERAP1, Leu-AMC fluorescence, 60 min; inhibition, % at 10.7 µM; 340,000 tested, 0.15% active;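 active means mean replicate inhibition of at least 30%, or all replicates individually reaching that 30% level; inactive means mean below 30% and not every replicate reaching it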
A number is an active result; i = inactive; ? = inconclusive; nt = not tested or not shown; ! = repeats disagree; [ ] = remark or other dose. Hits are enriched below; roughly 2.6% of the tested compounds scored in any of these assays.

SMILES	miR-122 sensor	DENV2 CPE	INS-1E GSIS act	E-sel inducer	CFTR F508del cor	ERAP1 inh
CO[C@@H]1CN(C)C(=O)c2cc(NC(=O)NC(C)C)ccc2OC[C@H](C)N(C(=O)CC2CC2)C[C@H]1C	i	i	i	i	i	i
c1ccc(CCNc2nc(-c3ccccn3)nc3ccccc23)cc1	i	i	i	i	13	i
C[C@H]1CN([C@@H](C)CO)C(=O)Cc2cc(NC(=O)Nc3ccc(F)cc3)ccc2O[C@@H]1CN(C)S(=O)(=O)c1ccc(Cl)cc1	i	i	i	?	i	i
C[C@H]1CCCCO[C@H](CN(C)C(=O)Cc2ccccc2)[C@@H](C)CN([C@@H](C)CO)C(=O)c2cc(NC(=O)NC3CCCCC3)ccc2O1	i	25.4	i	i	i	nt
C[C@@H]1CN([C@@H](C)CO)C(=O)c2cccc(NC(=O)CCCCCC(=O)Nc3ccccc3N)c2O[C@@H]1CN(C)C(=O)Nc1cccc2ccccc12	nt	i	i	i	i	i
C[C@H](CO)N1C[C@H](C)[C@H](CN(C)C(=O)Nc2cccc3ccccc23)Oc2ccc(NC(=O)CCC(F)(F)F)cc2C1=O	i	i	i	i	i	i
CC(=O)N(C)C[C@@H]1Oc2ccccc2CC(=O)N(C)C[C@H]1C	nt	nt	i	nt	nt	nt
COc1ccc(C(=O)c2sc(Nc3ccccc3)nc2N)cc1OC	i	i	43	i	i	i
COc1ccc(-c2ccc3c(c2)[C@H]2[C@H](CCN2C(=O)CN2CCOCC2)[C@@H](CO)N3)cc1	i	100	i	i	i	i
C[C@H]1CN([C@@H](C)CO)S(=O)(=O)c2ccc(Br)cc2O[C@H]1CN(C)C(=O)CN(C)C	i	37.7!	i	i	i	i
CN1C(=O)c2cc(NS(=O)(=O)c3cccc(F)c3)ccc2OC[C@@H]2O[C@@H](CC(=O)O)CC[C@H]21	i	i	i	i	i	i
COc1ccc(NC(=O)N(C)C[C@@H]2Oc3ncc(-c4ccc(C#N)cc4)cc3C(=O)N([C@H](C)CO)C[C@H]2C)cc1	i	i	i	i	i	i
Cn1cnc(S(=O)(=O)N2C[C@H](O)COC[C@@H]3O[C@@H](CC(=O)NC4CCCC4)CC[C@H]32)c1	i	59	i	i	i	i
CC1CC(C)CN(C(=O)/C=C/c2ccc(S(=O)(=O)N3CCOCC3)cc2)C1 (stereo not drawn)	i	i	i	i	8.4	i
O=C(NCCN1CCCCC1)c1cccc2c1C(=O)c1ccc(N3CCCC3)cc1S2(=O)=O	i	i	nt	i	i	i
O=c1c(Cl)c(NCCO)cnn1-c1cccc(Cl)c1	i	i	46	nt	i	i
COC(=O)C1=C(C)NC(C)=C(C(=O)OC)C1C(=O)OC(C)C(=O)c1ccccc1 (stereo not drawn)	i	?	i	77	i	i
CC1=NN(c2ccccc2)C(=O)C1N=Nc1ccccc1 (stereo not drawn)	nt	i	i	59.5	i	i
CCOC(=O)C1CCCCN1C(=O)c1cc2ccc(OC)cc2c2cc(OC)c(OC)cc12 (stereo not drawn)	109	i	nt	i	i	i
CCN(C[C@H]1[C@H](c2ccccc2)[C@@H](CO)N1CC1CC1)C(=O)c1ccccn1	i	21	i	i	i	i
C[C@@H]1CN([C@H](C)CO)C(=O)Cc2cc(NC(=O)Nc3ccc(F)cc3)ccc2O[C@@H]1CN(C)S(=O)(=O)c1ccc(Cl)cc1	i	i	i	35	i	i
C[C@@H]1CCCCO[C@H](CN(C)Cc2ccccc2)[C@H](C)CN([C@@H](C)CO)C(=O)c2cc(NS(=O)(=O)c3ccc(F)cc3)ccc2O1	i	i	i	nt	i	i
Cc1noc(C)c1NC(=O)N(C)C[C@@H]1OCCCC[C@H](C)Oc2ccc(NS(=O)(=O)c3c(C)noc3C)cc2C(=O)N([C@H](C)CO)C[C@@H]1C	i	i	i	i	i	i
COc1cccc(C(=O)Nc2ccc3c(c2)C(=O)N(C)[C@H]2CC[C@H](CC(=O)NCC4CC4)O[C@@H]2CO3)c1	i	i	i	i	i	i
COc1ccc2c3c(n(C)c2c1)[C@@H](CO)N(Cc1ccccc1)CC31CCN(C(=O)Nc2cccc(F)c2)CC1	nt	i	i	i	i	i
SMILES	miR-122 sensor	DENV2 CPE	INS-1E GSIS act	E-sel inducer	CFTR F508del cor	ERAP1 inh
O=C(Cc1ccccc1)N1CC2(C1)[C@H](c1ccccc1)[C@@H](CO)N2S(=O)(=O)Cc1ccccc1	nt	33	i	i	i	i
CN1/C(=C\C=C2/SC(=S)N(CC(=O)O)C2=O)C(C)(C)c2ccccc21	nt	i	i	nt	16.2	i
CCc1nnc(NC(=O)CSc2nnc(-c3ccccc3NC(=O)c3ccccc3)o2)s1	i	nt	52	nt	nt	nt
Cc1noc(C)c1S(=O)(=O)N(C)C[C@H]1Oc2c(NC(=O)c3nc4ccccc4s3)cccc2C(=O)N([C@H](C)CO)C[C@H]1C	nt	nt	i	nt	nt	nt
C[C@H](CO)N1C[C@H](C)[C@@H](CN(C)Cc2ccc(Cl)c(Cl)c2)Oc2c(NC(=O)CCC(F)(F)F)cccc2C1=O	i	22	i	i	i	nt
Cc1c(NC(=O)/C(C#N)=C/c2c(Oc3ccccc3)nc3ccccn3c2=O)c(=O)n(-c2ccccc2)n1C	nt	nt	45	nt	nt	nt
CO[C@@H]1CN(C)C(=O)c2cc(NC(=O)C3CCOCC3)ccc2OC[C@H](C)N(C(C)=O)C[C@@H]1C	i	nt	i	i	i	nt
O=C(NNS(=O)(=O)c1ccc(Cl)cc1)c1cccs1	115.6	nt	i	nt	i	i
CN1c2ccc(-c3ccccc3)cc2[C@@H]2[C@@H](CCN2S(=O)(=O)c2ccccc2F)[C@@H]1CO	i	68	i	i	i	i
CN(C)c1nc2sc3c(c2c(=O)n1C)CC(C)(C)OC3	i	nt	i	nt	nt	nt
CC(=O)N(C)C[C@H]1Oc2ncc(C#Cc3cccc(F)c3)cc2C(=O)N([C@@H](C)CO)C[C@H]1C	i	i	i	i	i	i
Cc1ccc(-c2cc(=O)c3ccccc3[nH]2)cc1	i	nt	i	i	i	i
CCCN1CCC(=O)N([C@H](CSc2ccccc2)Cc2ccccc2)CC1	i	49	i	i	i	nt
Cc1cccc(NCC(=O)N/N=C/c2cccc(Br)c2)c1	nt	i	i	i	i	i
CCCNC(=O)N[C@H]1C=C[C@@H](CC(=O)NC2CCCCC2)O[C@@H]1CO	nt	i	i	i	i	i
COc1ccccc1-c1cc(-c2ccccc2)nc(SCC(=O)O)c1C#N	i	i	i	nt	i	42
O=[N+]([O-])c1ccccc1S(=O)(=O)Nc1ccc(S(=O)(=O)N2CCOCC2)cc1	i	31.4	i	i	i	i
C[C@H](CO)N1C[C@H](C)[C@H](CN(C)C(=O)Nc2ccc(C(F)(F)F)cc2)Oc2ccc(NC(=O)Nc3ccc(F)cc3)cc2C1=O	i	nt	i	i	i	nt
